# Assay outcomes deposited in PubChem BioAssay by Johns Hopkins Ion Channel Center.
# The list is not random: actives were taken first. Their share in the collection is about 3%.
# TRPC4 block: blocks the mouse TRPC4 cation channel; Q9QUQ5; HEK293 TRPC4beta/mu-opioid, DAMGO-evoked Fluo4 calcium flux; stronger effect = lower value; B-score at 10 µM; 300,000 tested, 0.39% active;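 active = B-score over 3 SD under the library average, no early fluorescence shift, positive overall ratio signal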
#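 Test system – stable TRPC4beta/mu-opioid receptor HEK293 cells · Probe or stimulus – DAMGO, a submaximal dose followed by a maximal one · Dosing – one concentration per compound · Signal – Fluo4 calcium fluorescence by kinetic imaging, 5 s 1 Hz baseline · Evaluation – per-well B score of integrated baseline-normalized Fluo4 ratio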
# Kir21 inh: blocks the mouse Kir2.1 inward-rectifier potassium channel | AID 1672 | B-score at 10 µM | HEK293-Kir2.1, FluxOR thallium flux fluorescence; stronger effect = lower value | 310,000 tested, 0.85% active;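 active = fluorescence ratio B-score at or below minus 3 SD of library scores, with starting-brightness B-score within 2 SD, cut at about -4.2 in these data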;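 also: channel flux triggered by added potassium and thallium sulfate stimulus; B-score of peak minus minimum fluorescence over baseline after thallium stimulus; more negative B-score means stronger Kir2.1 block with less thallium influx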
# TRPC4 act: opens the mouse TRPC4 cation channel. AID 2237. Q9QUQ5. 310,000 tested, 0.49% active. HEK293 TRPC4beta/mu-opioid, Fluo4 calcium fluorescence; stronger effect = higher value. B-score at 10 µM;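 active = B-score above 5 SD of library B-scores, and initial fluorescence ratio not above library mean plus 5 SD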;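 also: positive B-score marks a calcium rise read as TRPC4 activation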
#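 Technique: kinetic Fluo4 calcium fluorescence; Test system: TRPC4beta and mu-opioid receptor HEK293 stable cells; Measure: B-scored integrated calcium fluorescence ratio; Benchmarks: low control buffer alone, high control maximal DAMGO; Schedule: 45 min room-temperature Fluo4 loading, 110 s read.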
# TRPC4 PAM: TRPC4 (mouse) allosteric potentiation | HEK293 TRPC4beta/mu-opioid, DAMGO EC20, Fluo-4 Ca2+ flux; stronger effect = higher value | B-score at 10 µM | 310,000 tested, 0.42% active | AID 2227;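 active = B-score of calcium response area above 5 SD of library B-scores, with initial fluorescence ratio within 5 SD of library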;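 also: B-score of integrated fluorescence ratio over time as area under calcium response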
# TRPC6 activator: activators of mouse TRPC6 channel | B-score at 10 µM | AID 2550 | Q61143 | 310,000 tested, 0.13% active | HEK293-TRPC6 membrane potential dye fluorescence; stronger effect = higher value;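 active = B-score of the integrated fluorescence ratio above library mean plus 3 SD, and starting fluorescence ratio within library mean plus 5 SD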;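 also: higher score means more depolarization so channel activation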
# TRPC6 inhibitor: mouse TRPC6 channel inhibition; Q61143; HEK293-TRPC6, membrane potential dye, ACh-evoked depolarization; stronger effect = lower value; B-score at 10 µM; 310,000 tested, 1.1% active; AID 2553;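 active = B-score under library mean minus 3 SD, initial fluorescence not abnormally high, positive integrated signal ratio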;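 also: B-score derived from integrated fluorescence ratio over the kinetic read; more negative B-score means stronger inhibition of depolarization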
# TRPC4 sel inh 2: second check of whether TRPC6 inhibitors also affect mouse TRPC4; AID 2776; 920 tested, 42% active; HEK293 TRPC4/MOR, membrane potential dye fluorescence; channel activated by saturating DAMGO dose; inhibition, % at 10 µM; shares compounds with TRPC6 inhibitor;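 active = compounds whose fluorescence signal differed from control wells by over 3 SD, either direction, in both duplicate plates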
# TRPC4 spec: mouse TRPC4 off-target activity of TRPC6 inhibitors | shares compounds with TRPC6 inhibitor | HEK293 TRPC4/mu-opioid, membrane potential fluorescence | activity change, negative = inhibition, % at 10 µM | 920 tested, 61% active;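 active = rise or fall in signal beyond 3 SD of buffer-only wells in both replicate plates, either sign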;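 also: integrated kinetic ratio of fluorescence range over baseline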
# HEK293 MPD ctr 2-1: second check of TRPC6 inhibitor effects in parental HEK293 cells | shares compounds with TRPC6 inhibitor | parental HEK293 membrane potential dye fluorescence; maximal acetylcholine challenge after compound addition | signal change vs control, % at 10 µM | 920 tested, 31% active | AID 2779;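 active = membrane potential signal moving either way by over 3 SD of the maximum-effect control, in both duplicate plates, meaning non-specific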
# HEK293 MPD ctr-1: parental HEK293 nonspecific activity of TRPC6 inhibitors | shares compounds with TRPC6 inhibitor | parental HEK293 membrane potential dye fluorescence | membrane potential signal change, % at 10 µM | 920 tested, 60% active | AID 2780;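 active = membrane potential signal shifting up or down by more than 3 SD of buffer-only wells, on both duplicate plates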
# HEK293 MPD ctr-2: counter-screen for TRPC6 modulators: effect in parental HEK293 cells. AID 488924. membrane potential signal change, % at 10 µM. membrane potential dye fluorescence. 2,400 tested, 51% active. shares compounds with TRPC6 inhibitor;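 active = membrane potential signal moves up or down beyond 5 SD from buffer-only wells, on both duplicate plates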
# HEK293 MPD ctr 2-2: second check of TRPC6 modulator effects in parental HEK293 cells. 2,400 tested, 14% active. membrane potential dye fluorescence; after compound, maximal acetylcholine stimulation. AID 488926. shares compounds with TRPC6 inhibitor. inhibition, % at 10 µM;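 active = membrane potential signal drops by more than 5 SD from the mean control signal, in both duplicate plates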;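 also: plate controls were acetylcholine ECmax control wells for no effect and buffer only wells for full effect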
# TRPC4/MOR mod: mouse TRPC4 off-target activity of TRPC6 modulators; AID 488927; HEK293 TRPC4/mu-opioid, membrane potential fluorescence; percent change from control (negative = decrease, positive = increase), % at 10 µM; 2,400 tested, 69% active; shares compounds with TRPC6 inhibitor;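 active = membrane potential signal moved up or down beyond 5 SD of buffer control wells, in both duplicate plates, actives on both sides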;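 also: plate controls were assay buffer wells for no effect and DAMGO maximal-effect wells for full effect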
# TRPC4/MOR inh 2: second selectivity test of TRPC6 modulators against mouse TRPC4; AID 488928; HEK293 TRPC4/mu-opioid, membrane potential dye fluorescence; stimulated with maximal-effect DAMGO; inhibition, % at 10 µM; shares compounds with TRPC6 inhibitor; 2,400 tested, 55% active;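 active = drop in membrane potential signal beyond 5 SD of the control wells in both duplicate plates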;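 also: TRPC4 counter screen for TRPC6 hits run under conditions tuned for TRPC6 not TRPC4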
# TRPC6 inh conf: mouse TRPC6 inhibitor confirmation; inhibition, % at 10 µM; shares compounds with TRPC6 inhibitor; HEK293-TRPC6, membrane potential dye, ACh-evoked depolarization; AID 488960; 3,300 tested, 43% active;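 active = fluorescence ratio falls more than 5 SD below the full-stimulation control mean, in both duplicate runs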;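 also: integrated fluorescence ratio of peak minus minimum over baseline after agonist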
# TRPC6 act conf: confirmation of mouse TRPC6 activators; shares compounds with TRPC6 inhibitor; HEK293-TRPC6 membrane potential dye fluorescence, FDSS; activation, % at 10 µM; 2,800 tested, 11% active;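 active = ratio signal rise beyond 5 SD above unstimulated control wells' mean, seen in both duplicate runs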;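 also: plate controls were buffer EC0 wells for no effect and acetylcholine ECmax response for full effect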
# Numbers without * were called inactive; i = inactive; / = not tested or not shown.
SMILES,TRPC4 block,Kir21 inh,TRPC4 act,TRPC4 PAM,TRPC6 activator,TRPC6 inhibitor,HEK293 MPD ctr-2,HEK293 MPD ctr 2-2,TRPC4/MOR mod,TRPC4/MOR inh 2,TRPC6 inh conf,TRPC6 act conf,others
Cc1ccc(C[n+]2c(-c3ccc(C)cc3)cc(-c3ccc(C)cc3)cc2-c2ccc(C)cc2)cc1,i,-14*,160*,i,i,-7*,/,/,/,/,81%*,i,TRPC4 sel inh 2=56%*;TRPC4 spec=-16%*;HEK293 MPD ctr 2-1=i;HEK293 MPD ctr-1=-196%*
Cc1c2cnn(CC(=O)N3CCC4(CC3)OCCO4)c(=O)c2c(C)n1Cc1ccccc1Cl,i,-0.5,i,i,i,i,/,/,/,/,/,/,
CCC(CO)(C(=O)OC1CC2CCC(C1)N2C)c1ccccc1 (stereo unspecified),i,-1.1,i,i,i,-7.6*,/,/,/,/,89%*,i,TRPC4 sel inh 2=i;TRPC4 spec=i;HEK293 MPD ctr 2-1=-46%*;HEK293 MPD ctr-1=i
O=C1OC(c2ccc([N+](=O)[O-])cc2)=N/C1=C/N1CC2CC(C1)c1cccc(=O)n1C2 (stereo unspecified),i,-0.71,96*,i,37*,i,272%*,102%*,57%*,31%*,/,124%*,
Fc1ccc(C[n+]2c(-c3ccccc3)cc(-c3ccccc3)cc2-c2ccccc2)cc1,i,-9.3*,i,i,i,-6.9*,/,/,/,/,56%*,i,TRPC4 sel inh 2=75%*;TRPC4 spec=4.2%*;HEK293 MPD ctr 2-1=232%*;HEK293 MPD ctr-1=3.5%*
CC(Cc1ccccc1)NC(=O)Cc1ccc([N+](=O)[O-])cc1 (stereo unspecified),i,-2.3,i,i,i,i,/,/,/,/,/,/,
CCOc1ccccc1CN1CCCC(C(=O)c2cc(F)ccc2F)C1 (stereo unspecified),i,-0.09,i,i,i,i,/,/,/,/,/,/,
CNc1ccc2nc3ccccc3[n+](C)c2c1,i,-0.45,i,i,i,-12*,-84%*,162%*,-48%*,52%*,86%*,i,
CCOc1cc2c(cc1OCC)-n1cccc1C(c1cccc(OCC)c1O)NC2 (stereo unspecified),i,-1.4,i,i,i,i,/,/,/,/,/,/,
CN1CCN(c2ccccc2N)CC1,i,0.45,i,i,i,i,/,/,/,/,/,/,
